Drawing on ChEMBL document CHEMBL1156627, “Ring expanded nucleoside analogues inhibit RNA helicase and intracellular human immunodeficiency virus type 1 replication” (J Med Chem, 2008), this text covers Activity for two compounds.

The source made the active and inactive calls. The calls are words filed in the database; no cut-off is given here.

Series [1] deals with Human immunodeficiency virus 1. As to the kind of experiment: Inhibition of macrophage tropic HIV1 AD8 replication in monocyte-derived macrophages p24 capsid protein level at 25 uM after 5 days by ELISA. Type of series: functional, organism-based. Put shortly: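 Elutriated blood monocytes cultured 5–7 days in RPMI-1640 with 10% pooled human AB serum and M-CSF to give macrophages. Infected on day 5 with 100,000 RT counts of HIV-1 AD8 (stock from HeLa transfection) and treated with compound. Supernatants collected every 3 days for p24 ELISA. Three repeats.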

Series [2] has as its system Human immunodeficiency virus 1. As to the kind of experiment: Antiviral activity against HIV1 transfected in human HeLa cells assessed as reduction of p24 viral protein synthesis at 25 uM. The format is functional, organism-based. Put shortly:
(§1)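 HeLa cells transfected with 2µg pNL4-3 proviral clone; compound 25 µM added 3 hrs post-transfection. Lysates prepared 24 hrs later; viral proteins detected by Western blotting with anti-HIV-1 patient IgG (hyperimmune patient serum).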

Series [3] relates to Human immunodeficiency virus 1. As to the kind of experiment: Inhibition of HIV1 replication in human MT4 cells assessed as reduction in reverse transcriptase production at 10 uM. Type of series: functional, organism-based. In outline: (§2)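 MT4 cells (4 × 10^6, RPMI + 10% FBS) infected with 20,000 RT counts of NL4-3 (HeLa-transfection stock); compound added 4 hrs post-infection. Half the medium replaced every 2 days with drug-containing medium; supernatants collected every 2 days up to day 8 and assayed for RT activity (also p24 ELISA). Three independent experiments.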

The subject of series [4] is Human immunodeficiency virus 1. As to the kind of experiment: Inhibition of macrophage tropic HIV1 AD8 replication in monocyte-derived macrophages assessed as reduction in reverse transcriptase at 25 uM after 5 days by Western blotting. The format is functional, organism-based. Put shortly:
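Monocyte-derived macrophages from elutriated blood monocytes cultured 5–7 days in RPMI-1640 with 10% pooled human AB serum and M-CSF, then infected with 10^5 RT counts of M-tropic HIV-1 AD8 and treated with compound. Supernatants collected every 3 days for RT activity and p24 ELISA; three repeats.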

Series [5] relates to Human immunodeficiency virus 1. The series is described as follows: Inhibition of HIV1 replication in human MT4 cells assessed as reduction in reverse transcriptase at 25 uM after 8 days by Western blotting. The format is functional, organism-based. Put shortly: as §2
(In western blotting, separated proteins are transferred to a membrane and probed.)

The test system of series [6] is Human immunodeficiency virus 1. As to the kind of experiment: Inhibition of HIV1 replication in human MT4 cells assessed as p24 capsid protein level at 25 uM after 8 days by ELISA. Type of series: functional, organism-based. Put shortly:
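NL4-3 virus stock made by HeLa transfection, titred by RT assay. 4 × 10^6 MT4 cells (RPMI, 10% FBS) infected with 20,000 RT counts; compound added 4 hrs post infection. Half the medium replaced every 2 days with fresh medium holding the same compound level. Supernatants taken every 2 days over 8 days for p24 ELISA. Three repeats.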

Series [7] relates to Mus musculus. The series is described as follows: Toxicity in BALB/c mouse assessed as tissue necrosis at 0.2 to 200 uM, ip administered […] relative to control. As to conditions: in vivo, 840 h. Type of series: organism-based. In outline:
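BALB/c mice, 8–10 weeks old, groups of 4, injected intraperitoneally twice weekly for 4 weeks with boluses calculated to give body distributions of 0.2, 2, 20 and 200 µM. Controls received saline or DMSO. Mice monitored 5 weeks in total, tail-vein blood weekly, then necropsy and multi-organ histology.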

In series [8] the test system is MT4. As to the kind of experiment: Cytotoxicity against human MT4 cells at 1 to 100 uM after 6 days by colorimetric assay relative to control. The format is cell-based. As to conditions: mt4, 144 h. Put shortly:
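MT4 cells (4 × 10^6 in 2 ml, RPMI + 10% FBS) incubated with 1, 10 or 100 µM compound over 6 days; half the medium replaced every 2 days with fresh drug-containing medium. At each harvest 100 µl suspension incubated 2 hrs with WST-8, absorbance at 450 nm, compared with untreated cells.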

Series [9] concerns Human immunodeficiency virus 1. As to the kind of experiment: Antiviral activity against HIV1 transfected in human HeLa cells assessed as reduction of p55 viral protein synthesis at 25 uM. The format is functional, organism-based. Put shortly:
as §1

Series [10] has as its target ATP-dependent RNA helicase DDX3X (Homo sapiens) (UniProt O00571). As to the kind of experiment: Inhibition of ATP dependent RNA unwinding activity of human RNA helicase DDX3. In outline:
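Partially double-stranded RNA: 120-nt T3 transcript from KpnI-cut pBluescript hybridized (95 °C, 20 min) to complementary [α-32P]UTP-labelled T7 transcript from EcoRI-cut vector. Products resolved on 10% polyacrylamide gel, phosphorimaging.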

ATP-dependent RNA helicase DDX3X (Homo sapiens), sequence (O00571 2-662 limits assumed): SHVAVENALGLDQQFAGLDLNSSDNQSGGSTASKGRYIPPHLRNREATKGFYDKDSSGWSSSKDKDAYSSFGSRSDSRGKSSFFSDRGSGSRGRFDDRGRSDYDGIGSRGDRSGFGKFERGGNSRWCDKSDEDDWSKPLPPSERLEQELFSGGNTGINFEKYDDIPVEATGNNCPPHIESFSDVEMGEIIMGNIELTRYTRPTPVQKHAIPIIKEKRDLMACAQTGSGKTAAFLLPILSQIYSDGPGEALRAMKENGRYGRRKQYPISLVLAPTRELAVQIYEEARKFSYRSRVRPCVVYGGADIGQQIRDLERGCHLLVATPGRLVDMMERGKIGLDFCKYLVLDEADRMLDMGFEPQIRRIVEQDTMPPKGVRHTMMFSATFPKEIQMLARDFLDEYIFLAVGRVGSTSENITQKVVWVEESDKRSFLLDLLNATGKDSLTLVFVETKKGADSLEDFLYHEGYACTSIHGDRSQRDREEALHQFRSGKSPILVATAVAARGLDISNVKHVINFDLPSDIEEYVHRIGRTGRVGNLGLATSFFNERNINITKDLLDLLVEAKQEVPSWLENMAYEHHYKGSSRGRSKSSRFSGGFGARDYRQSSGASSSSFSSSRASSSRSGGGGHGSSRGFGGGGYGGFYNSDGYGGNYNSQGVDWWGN

As for `CCCCCCCCCCCCCCCCCCNc1nc(=O)c2ncn([C@@H]3O[C@H](CO)[C@@H](O)[C@H]3O)c2c(=O)[nH]1`, the result in series [1], in [2], in series [3], in series [4], in [5] and in series [6] was Active. For the same compound, the outcome in series [9] and in [10] was Active. In addition, the Activity entry in series [7] and in series [8] was “Non-toxic” in each case.
`CCCCCCCCCCCCCCCCCCNc1nc(=O)c2c(ncn2[C@@H]2C[C@@H](O)[C@H](CO)O2)c(=O)[nH]1`: the result in [1], in [2], in [3], in [4], in series [5] and in [6] was Active. Moreover, the outcome in [9] and in [10] was Active. Also, the Activity entry in [7] and in series [8] was “Non-toxic” each time.
